Test results from ChEMBL document CHEMBL4138242, “Synthesis and antibacterial evaluation of novel cationic chalcone derivatives possessing broad spectrum antibacterial activity” (Eur J Med Chem, 2018).
Calls of active or inactive are those of the source. The calls are words filed in the database; no cut-off is given here.

Assays:
Staphylococcus aureus [1] = experiment: Antibacterial activity against methicillin-resistant Staphylococcus aureus clinical isolate 1104060 after 16 to 20 hrs by broth microdilution method; type: functional
Procedure, shortened: (§1)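 CLSI broth microdilution in Mueller-Hinton broth. A 4-6 h culture was diluted to about 10⁶ CFU/mL and mixed 1:1 with compound dilutions prepared at 256 to 0.5 µg/mL from aqueous stocks. Plates were incubated at 37 °C for 16-20 h and read visually for MIC. Each concentration was run in duplicate, and the experiment was repeated at least twice. Vancomycin and meropenem were comparators.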

Staphylococcus aureus [2] = experiment: Antibacterial activity against methicillin-resistant Staphylococcus aureus clinical isolate 1208143 after 16 to 20 hrs by broth microdilution method; type: functional; procedure, shortened: as §1
Klebsiella pneumoniae [3] = experiment: Antibacterial activity against drug-resistant carbapenemase producing Klebsiella pneumoniae clinical isolate KP-14-18 after 16 to 20 hrs by broth microdilution method; type: functional; procedure, shortened: as §1
Escherichia coli [4] = experiment: Induction of cytoplasmic membrane depolarization in Escherichia coli ATCC 25922 at 10 to 20 ug/ml measured every 2 mins for 12 mins by DiSC35 dye-based fluorescence assay; type: functional, organism-based
Procedure, shortened: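 Mid-log cells (~10⁸ CFU/mL) were suspended in PBS (S. aureus) or HEPES/glucose/KCl with EDTA (E. coli). They were preloaded with DiSC3(5) for 30 min (S. aureus) or 40 min (E. coli), and baseline fluorescence was read for 8 min. Compound was added to 20 µg/mL final, and fluorescence (ex 622/em 670 nm) was read every 2 min for 12 min. Water served as control.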

Klebsiella pneumoniae [5] = experiment: Antibacterial activity against drug-resistant carbapenemase producing Klebsiella pneumoniae clinical isolate KP-14-1 after 16 to 20 hrs by broth microdilution method; type: functional; procedure, shortened: as §1
Staphylococcus aureus [6] = experiment: Bactericidal activity against Staphylococcus aureus ATCC 29213 after 20 to 24 hrs; type: functional; details: read-out: MBC99.9
Procedure, shortened: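 MBC: wells showing little or no turbidity in the broth microdilution MIC assay were plated (20 µL) on agar and incubated 20-24 h at 37 °C. MBC is the lowest concentration giving no colonies.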

Staphylococcus aureus [7] = experiment: Induction of inner membrane permeabilization in Staphylococcus aureus ATCC 29213 at 10 to 20 ug/ml measured every 2 mins for 12 mins by propidium iodide staining-based fluorescence assay; type: functional, organism-based
Procedure, shortened: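 Mid-log cells (~10⁸ CFU/mL) were suspended in PBS (S. aureus) or HEPES/glucose/KCl (E. coli). They were preincubated with propidium iodide for 30 min (S. aureus) or 40 min (E. coli), and baseline fluorescence was read for 8 min. Compound was added to 20 µg/mL final, and fluorescence (ex 535/em 617 nm) was read every 2 min for 12 min.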

Staphylococcus aureus [8] = experiment: Antibacterial activity against methicillin-resistant Staphylococcus aureus clinical isolate 1-may after 16 to 20 hrs by broth microdilution method; type: functional; procedure, shortened: as §1
Escherichia coli [9] = experiment: Antibacterial activity against drug-resistant NDM1 producing Escherichia coli clinical isolate Ecl-13-62 after 16 to 20 hrs by broth microdilution method; type: functional; procedure, shortened: as §1
Escherichia coli [10] = experiment: Antibacterial activity against drug-resistant NDM1 producing Escherichia coli clinical isolate EC-13-49 after 16 to 20 hrs by broth microdilution method; type: functional; procedure, shortened: as §1
Staphylococcus aureus [11] = experiment: Bactericidal activity against methicillin-resistant Staphylococcus aureus in presence of 50% sheep blood after 20 to 24 hrs; type: functional; details: read-out: MBC99.9
Procedure, shortened: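 MRSA at 10⁵ CFU/mL in 50% MHB plus 50% sheep serum, plasma or defibrinated blood; serum and plasma were obtained by centrifugation at 3,500 rpm for 10 min. Aqueous dilutions prepared at 512-4 µg/mL were added 1:3 to the suspension and incubated for 20-24 h at 37 °C. Well contents (20 µL) were plated on MHA for 20-24 h, and MBC was the concentration giving no colonies.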

Escherichia coli [12] = experiment: Antibacterial activity against drug-resistant NDM1 producing Escherichia coli clinical isolate KP-13-58 after 16 to 20 hrs by broth microdilution method; type: functional; procedure, shortened: as §1
Escherichia coli [13] = experiment: Antibacterial activity against drug-resistant NDM1 producing Escherichia coli clinical isolate SM-15-84 after 16 to 20 hrs by broth microdilution method; type: functional; procedure, shortened: as §1
Staphylococcus aureus [14] = experiment: Disruption of 24 hrs cultured Staphylococcus aureus ATCC 29213 biofilm assessed as cell viability in biofilm at 32 ug/ml after 24 hrs by crystal violet staining-based assay (reference value: 15.96 log10CFU/ml); type: functional
Staphylococcus aureus [15] = experiment: Disruption of 24 hrs cultured Staphylococcus aureus ATCC 29213 biofilm assessed as cell viability in biofilm at 128 ug/ml after 24 hrs by crystal violet staining-based assay (reference value: 15.96 log10CFU/ml); type: functional
Staphylococcus aureus [16] = experiment: Antibacterial activity against Staphylococcus aureus ATCC 29213 after 16 to 20 hrs by broth microdilution method; type: functional
Procedure, shortened: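 Broth microdilution per CLSI. Bacteria grown 4-6 h (about 10⁸ CFU/mL), then diluted to about 10⁶ CFU/mL. Medium: Mueller-Hinton broth, except Luria-Bertani broth for E. coli. Compounds in sterile water, twofold series 256-0.5 µg/mL, mixed 1:1 with inoculum, 37 °C for 16-20 h. MIC is the lowest concentration without visible growth. Duplicate wells; experiment repeated at least twice.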

Escherichia coli [17] = experiment: Antibacterial activity against drug-resistant NDM1 producing Escherichia coli clinical isolate CF-13-61 after 16 to 20 hrs by broth microdilution method; type: functional; procedure, shortened: as §1
Staphylococcus aureus [18] = experiment: Antibacterial activity against methicillin-resistant Staphylococcus aureus clinical isolate 0906202 after 16 to 20 hrs by broth microdilution method; type: functional; procedure, shortened: as §1
Staphylococcus aureus [19] = experiment: Antibacterial activity against methicillin-resistant Staphylococcus aureus clinical isolate 20131012632sau after 16 to 20 hrs by broth microdilution method; type: functional; procedure, shortened: as §1
Klebsiella pneumoniae [20] = experiment: Antibacterial activity against drug-resistant carbapenemase producing Klebsiella pneumoniae clinical isolate KP-13-45 after 16 to 20 hrs by broth microdilution method; type: functional; procedure, shortened: as §1
Klebsiella pneumoniae [21] = experiment: Antibacterial activity against drug-resistant carbapenemase producing Klebsiella pneumoniae clinical isolate KP-13-55 after 16 to 20 hrs by broth microdilution method; type: functional; procedure, shortened: as §1
Escherichia coli [22] = experiment: Antibacterial activity against drug-resistant NDM1 producing Escherichia coli clinical isolate Ecl-14-56 after 16 to 20 hrs by broth microdilution method; type: functional; procedure, shortened: as §1
Escherichia coli [23] = experiment: Antibacterial activity against drug-resistant NDM1 producing Escherichia coli clinical isolate 1460 after 16 to 20 hrs by broth microdilution method; type: functional; procedure, shortened: as §1
Staphylococcus aureus [24] = experiment: Antibacterial activity against methicillin-resistant Staphylococcus aureus clinical isolate 20130911034sau after 16 to 20 hrs by broth microdilution method; type: functional; procedure, shortened: as §1
Klebsiella pneumoniae [25] = experiment: Antibacterial activity against drug-resistant carbapenemase producing Klebsiella pneumoniae clinical isolate KP-14-45 after 16 to 20 hrs by broth microdilution method; type: functional; procedure, shortened: as §1
Staphylococcus aureus [26] = experiment: Antibacterial activity against methicillin-resistant Staphylococcus aureus clinical isolate 1105183 cono7 after 16 to 20 hrs by broth microdilution method; type: functional; procedure, shortened: as §1
Escherichia coli [27] = experiment: Antibacterial activity against drug-resistant NDM1 producing Escherichia coli clinical isolate Ecl-14-58 after 16 to 20 hrs by broth microdilution method; type: functional; procedure, shortened: as §1
Klebsiella pneumoniae [28] = experiment: Antibacterial activity against drug-resistant carbapenemase producing Klebsiella pneumoniae clinical isolate KP-14-3 after 16 to 20 hrs by broth microdilution method; type: functional; procedure, shortened: as §1
Klebsiella pneumoniae [29] = experiment: Antibacterial activity against drug-resistant carbapenemase producing Klebsiella pneumoniae clinical isolate KP-14-2 after 16 to 20 hrs by broth microdilution method; type: functional; procedure, shortened: as §1
Staphylococcus aureus [30] = experiment: Antibacterial activity against methicillin-resistant Staphylococcus aureus clinical isolate 1207007 after 16 to 20 hrs by broth microdilution method; type: functional; procedure, shortened: as §1

CCCCCCCC[N+](C)(C)CC(=O)Nc1ccc(C(=O)/C=C/c2ccccc2F)cc1.[Cl-]
MIC (Staphylococcus aureus [1]): 8 µg/mL | MIC (Staphylococcus aureus [2]): 1 µg/mL | MIC (Klebsiella pneumoniae [3]): 16 µg/mL | Activity (Escherichia coli [4]): Active | MIC (Klebsiella pneumoniae [5]): 8 µg/mL | MBC (Staphylococcus aureus [6]): 8 µg/mL | Activity (Staphylococcus aureus [7]): Active | MIC (Staphylococcus aureus [8]): 1 µg/mL | MIC (Escherichia coli [9]): 4 µg/mL | MIC (Escherichia coli [10]): 4 µg/mL | MBC (Staphylococcus aureus [11]): 128 µg/mL | MIC (Escherichia coli [12]): 1 µg/mL | MIC (Escherichia coli [13]): 16 µg/mL | Activity (Staphylococcus aureus [14]): 9.59 log10CFU/ml | Activity (Staphylococcus aureus [15]): 8.95 log10CFU/ml | MIC (Staphylococcus aureus [16]): 0.5 µg/mL | MIC (Escherichia coli [17]): 4 µg/mL | MIC (Staphylococcus aureus [18]): 4 µg/mL | MIC (Staphylococcus aureus [19]): 2 µg/mL | MIC (Klebsiella pneumoniae [20]): 4 µg/mL | MIC (Klebsiella pneumoniae [21]): 16 µg/mL | MIC (Escherichia coli [22]): 4 µg/mL | MIC (Escherichia coli [23]): 4 µg/mL | MIC (Staphylococcus aureus [24]): 0.5 µg/mL | MIC (Klebsiella pneumoniae [25]): 8 µg/mL | MIC (Staphylococcus aureus [26]): 1 µg/mL | MIC (Escherichia coli [27]): 4 µg/mL | MIC (Klebsiella pneumoniae [28]): 8 µg/mL | MIC (Klebsiella pneumoniae [29]): 16 µg/mL | MIC (Staphylococcus aureus [30]): 0.25 µg/mL
